# From PubChem BioAssay
# Hsp70 act – Hsp70 transcriptional activation, primary screen | HeLa Hsp70 promoter luciferase reporter, luminescence; scaled: vehicle 0, proteasome-inhibitor control 100% | activation, % at 10 µM | hit rate 0.04% among 200,000;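 active means activation above the mean across all tested compounds plus 3 SD, cutoff set per campaign, cut at about 5.5% in these data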;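 further: 100% = MG132 at 30 µM as the positive control and 0% = DMSO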
# HSV augment – HSV replication enhancement | HSV replication augmentation in cells, fold increase | maximum fold increase | AID 1956 | hit rate 0.005% among 220,000; in the data active means maximum fold increase above about 1.5; tested in PC3 cells
# Mdm2 ligase inh – inhibitors of human Mdm2 E3 ubiquitin ligase; cell-based MDM2 ubiquitination luciferase reporter, 2 h; 0 = plate control, 100 = twice control, blank-subtracted; signal enhancement, % at 5 µM; hit rate 0.11% among 210,000; AID 1230;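 active means signal enhancement of 30% or more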;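 further: luminescence tracks abundance of the self-degrading MDM2-luciferase fusion protein; higher signal means inhibition of MDM2 E3 ligase activity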
# Target sequence (Q00987 whole entry, looked up, the tested form may be a part): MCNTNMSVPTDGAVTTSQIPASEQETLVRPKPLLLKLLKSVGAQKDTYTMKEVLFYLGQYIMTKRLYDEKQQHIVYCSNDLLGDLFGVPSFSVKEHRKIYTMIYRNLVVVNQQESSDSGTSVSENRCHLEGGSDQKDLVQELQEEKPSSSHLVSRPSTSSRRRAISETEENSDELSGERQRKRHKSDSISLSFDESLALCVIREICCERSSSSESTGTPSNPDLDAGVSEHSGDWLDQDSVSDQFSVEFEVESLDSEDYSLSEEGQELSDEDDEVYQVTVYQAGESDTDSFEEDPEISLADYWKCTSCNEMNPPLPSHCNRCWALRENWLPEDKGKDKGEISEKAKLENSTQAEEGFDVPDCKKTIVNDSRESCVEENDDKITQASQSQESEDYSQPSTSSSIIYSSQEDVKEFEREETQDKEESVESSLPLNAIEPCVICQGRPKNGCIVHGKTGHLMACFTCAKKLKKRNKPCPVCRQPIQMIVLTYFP
#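 System: stable MDM2–luciferase fusion reporter cells / Input: 2000 cells seeded into each well / Schedule: 4 h settle plus 2 h compound, 37 °C / Compound: single-point 5 µM / Buffer or medium: cells held in DMEM / Benchmarks: control and blank well means / Evaluation: percent signal gain over controls, blank-subtracted / Measured by: luciferase luminescence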
# HSF-1 act – increases HSF-1 driven luciferase reporter signal; hit rate 1.7% among 300,000; NIH3T3-HGL HSF-1 luciferase reporter, MG132, 8 h; 100% = twice DMSO control signal; activation, % at 9 µM;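 active means mean replicate activation of at least 50% with a set share of replicates each reaching 50%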;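 further: 0% = median of the neutral control wells and 100% = twice that signal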
# HSF1 inh – HSF1 inhibition | NIH3T3-HGL HSE-luciferase, MG132-induced, luminescence 8 h; stronger effect = lower value | activity change, negative = inhibition, % at 7.5 µM (by protocol) | hit rate 0.77% among 300,000 | AID 2098;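 active means more than half of replicate wells show activity change below -50%, luminescence cut by over half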;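 further: luciferase reports HSF-1 transcriptional activity via heat shock element; 0% = median of DMSO wells and -100% = zero luminescence signal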
# Rad51 HR inh – blocks human Rad51 in homologous recombination; Q06609; hRad51 DNA strand exchange, fluorescence dequenching; inhibition, % at 10 µM; hit rate 0.085% among 200,000;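 active means inhibition above 40% at the single screening dose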;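 further: 0% = DMSO control wells and 100% = blanks with heterologous ssDNA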
#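 Material: Human Rad51 nucleoprotein filaments preassembled on unlabelled ssDNA | Also added: Labelled 47-mer dsDNA for strand exchange | Dosing: Single dose, 10 µM final compound | Schedule: 30-min compound preincubation and 15-min exchange, both room temperature | Technique: Fluorescence dequenching at 485/520 nm | Measure: Percent inhibition relative to plate controls and blanks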
# Starred values were filed as active, the others as inactive; i = inactive; nt = not tested or not shown. The list is not random: actives were taken first. Their share in the collection is about 2.6%.
SMILES,Hsp70 act,HSV augment,Mdm2 ligase inh,HSF-1 act,HSF1 inh,Rad51 HR inh
N#C/C(=C\c1ccc[nH]1)C(=O)Nc1ccccc1[N+](=O)[O-],nt,nt,nt,61*,24,nt
N/C(=N\OC(=O)c1ccc(Cl)cc1Cl)c1ccc(Cl)cc1,0,i,-65,-73,-72*,-2
CC(C)C1CC(CCN2CCCCC2)(c2ccccc2)CCO1 (configuration not stated),0,i,-14,-5,1,-19
CN(CCOc1ccc(Cl)cc1)C(=O)C1CCN(C(=O)c2ccc(F)cc2)CC1,nt,nt,nt,0,1,nt
O=[N+]([O-])c1ccc2nc(-c3ccccc3)n(OCc3ccc(Cl)cc3)c2c1,0,i,-1,59*,17,-1
COC(=O)C1=C(C)N(Cc2ccco2)C(=O)C1,0,i,-24,-69,-60*,-1
COc1cc(-c2nc3cccc(C)n3c2NCC2CCCO2)ccc1O (configuration not stated),0,i,-9,24,31,2
COc1ccc(-c2nc(C#N)c(NCCc3ccccc3)o2)cc1OC,0,i,-11,80*,51,-1
Cc1ccc(/C(N)=N/OC(=O)/C=C/c2ccccc2)cc1,0,i,-12,35,25,2
Cc1ccc(NC(=O)N2CCCc3ccccc32)cc1C,nt,nt,nt,-33,-10,nt
Cc1ccc2c(C)c(C(=O)N(Cc3ccncc3)CC3CCCO3)oc2c1C (configuration not stated),nt,nt,nt,-7,-1,nt
CCOC(=O)c1ccc(N2C(=O)CC(N3CCC(Nc4ccc(F)cc4)CC3)C2=O)cc1 (configuration not stated),0,i,-15,58*,23,-6
Cc1ccc(/C=C/C(=O)NCCc2cccc(Cl)c2)o1,nt,nt,nt,43,21,nt
Clc1ccc(-c2cc(CSc3cccc(Cl)c3)on2)cc1,0,i,2,24,16,-1
CC(C)Cn1c(N)c(C(=O)COC(=O)CCNS(=O)(=O)c2ccccc2)c(=O)n(C)c1=O,nt,nt,nt,-5,4,nt
COc1ccc(CN2CCC(n3nccc3NC(=O)CCOc3ccccc3)CC2)cc1C,nt,nt,nt,17,1,nt
O=C(O)c1ccccc1C(=O)c1cccc2ccccc12,nt,nt,nt,-6,4,nt
CCOC(=O)N1C/C(=C\c2ccccc2)C(=O)/C(=C/c2ccccc2)C1,nt,i,46*,44,29,nt
NC(=O)COC(=O)c1ccc2noc(-c3ccccc3)c2c1,nt,nt,nt,-16,-9,nt
N#Cc1cccc(NC(=O)Nc2cccs2)c1,0,i,-12,33,26,-11
COc1ccc(C)cc1-n1c(SCC(=O)Nc2cccc(C(=O)O)c2)nc2ccccc2c1=O,nt,i,-6,75*,28,-2
Cc1cccc(C(C#N)c2ccc(Cl)nn2)c1 (configuration not stated),0,i,-3,74*,25,1
CCOc1cc(C(c2c(C)[nH][nH]c2=O)c2c(C)[nH][nH]c2=O)cc(Br)c1OC,nt,nt,nt,-76,-69*,nt
CCOC(=O)C1=NN(C(=O)COc2ccccc2)C(O)(c2ccc(Cl)cc2)C1 (configuration not stated),0,i,-8,122*,71,3
Cc1ccc(C)c2[nH]c(=O)c(CN(Cc3cccs3)C(=S)NCc3ccco3)cc12,0,i,-7,77*,48,nt
SMILES,Hsp70 act,HSV augment,Mdm2 ligase inh,HSF-1 act,HSF1 inh,Rad51 HR inh
CC(=O)Nc1nnc(SCc2ccc(F)cc2)s1,0,i,-14,19,23,3
Cc1cc(C)n(-c2ccc(NC(=O)C3CCCCN3C(=O)c3ccoc3C)cc2)n1 (configuration not stated),nt,nt,nt,-77,-70*,nt
CN(CC(=O)NCCc1ccc(Cl)cc1)S(=O)(=O)c1ccc2c(c1)c(=O)n(C)c(=O)n2C,0,i,-11,7,2,6
CCOc1ccccc1CNC(=O)c1ccc(NC(=O)C2=C(C)OCCS2)cc1,nt,nt,nt,-19,2,nt
O=C(NC(=S)N1CCN(c2ccc(C(F)(F)F)cc2[N+](=O)[O-])CC1)c1cccs1,0,i,-12,-94,-94*,0
c1ccn(-c2ccc(N3CCOCC3)cc2)c1,0,nt,-23,-68,-62*,nt
O=C(O)c1ccc(CN2C(=O)c3cccc4c([N+](=O)[O-])ccc(c34)C2=O)cc1,nt,nt,nt,-82,-83*,nt
O=C(O)c1ccc(S(=O)(=O)NCC2CCCO2)cc1 (configuration not stated),nt,nt,nt,-3,1,nt
Cc1ccnc(S(=O)(=O)Cc2ccc([N+](=O)[O-])cc2)n1,nt,nt,nt,8,-5,nt
O=C(COC(=O)C1CC2C=CC1C2)Nc1ccc2c(c1)OC(F)(F)O2 (configuration not stated),0,i,-19,105*,88,4
O=C1CC(c2ccc(F)cc2)C(n2cncn2)C(O)=C1C1NCCc2ccccc21 (configuration not stated),0,i,-19,14,-5,3
CCOc1ccc(C(=O)O/N=C(\N)c2ccccn2)cc1,nt,nt,nt,-84,-80*,nt
Cc1cc2nc(-c3ccc(SCC(=O)Nc4ccc(S(=O)(=O)NC5CC5)cc4)nc3)[nH]c2cc1C,0,i,-10,54*,21,1
COc1cccc(C(c2sc3nc(C)nn3c2O)N2CCN(C(=O)c3ccco3)CC2)c1 (configuration not stated),0,i,-15,-88,-85*,-3
CCCN(C(=O)c1cn(C)c(=O)c2ccccc12)c1ccccc1C,nt,nt,nt,22,-1,nt
CCOc1ccc(/C=C2\SC(=S)N(CCC(=O)O)C2=O)cc1,nt,i,-16,-62,-60*,nt
CSCCCc1cn([C@@H](CO)C(=O)NCCCCCCCCCCC(=O)N2CCNCC2)nn1,nt,nt,nt,-8,-8,nt
CC1CC(C)CN(C(=O)c2ccc3c(=O)n(Cc4ccc5c(c4)OCO5)c(=S)[nH]c3c2)C1 (configuration not stated),0,i,-14,65*,23,1
CC(C)OC(=O)c1ccc(NC(=S)NC(=O)c2cncc(Br)c2)cc1,nt,nt,nt,-13,-7,nt
CN(C)c1nc(=NCc2ccco2)ss1,nt,i,37*,-26,-10,13
O=c1c2ccccc2nc(SCc2ccc([N+](=O)[O-])cc2)n1-c1ccc(Cl)cc1,0,i,-31,12,4,-7
CC1=NN(c2cccc(C(=O)O)c2)C(=O)/C1=C\C=C/c1ccccc1,0,i,31*,100*,74,9
CCCCn1c(N)c(N(Cc2ccccc2OC)C(=O)CN2C(=O)NC(C)(c3ccccc3)C2=O)c(=O)[nH]c1=O (configuration not stated),nt,nt,nt,31,2,nt
C=CCNC(=S)N/N=C/c1ccc(-c2ccc(Br)cc2)o1,0,i,-15,78*,41,-5
CC1(C)CC(=O)C=C(Nc2ccc(Br)cc2F)C1,nt,nt,nt,-70,-64*,nt
